This is an account of results in ChEMBL document CHEMBL3580530, “Allotides: Proline-Rich Cystine Knot α-Amylase Inhibitors from Allamanda cathartica” (J Nat Prod, 2015).

Activity calls are given as the source filed them. The rule behind the calls is not given here. Where a SMILES comes first, the peptide text is derived from it. Bridges are numbered along the chain shown (N, C = ends).

Data set [1] is described as follows: Thermal stability assessed as compound degradation in presence of chymotrypsin at 37 degC incubated for 4 hrs. Format: ADME. As to conditions: isolated protein. In a few lines:
(§1)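 Peptide incubated with chymotrypsin at 37 °C for 4 h. Intact peptide monitored by UPLC and MS.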

Data set [2] can be described thus: Thermal stability assessed as compound degradation at 100 degC incubated for 1 hr. It counts as physicochemical. In a few lines: (§2)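 Peptide heated at 100 °C for 1 h. Intact peptide monitored by UPLC and MS.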
The next data set deals with Aspergillus oryzae. Put plainly: Inhibition of Aspergillus oryzae alpha-amylase pre-incubated for 20 mins at 37 degC by bernfeld method. In a few lines:
(§3)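 Bernfeld method. Peptide preincubated with α-amylase for 20 min at 37 °C. Hydrolysis started with 1% starch, run 5 min, then stopped with dinitrosalicylic acid color reagent. Absorbance read at 540 nm, with untreated enzyme set as 100%. Enzyme sources: T. molitor larval extract, human saliva, porcine pancreas, A. oryzae.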

Data set [3] addresses Alpha-amylase (Tenebrio molitor) (UniProt P56634). Put plainly: (§4) Inhibition of Tenebrio molitor alpha-amylase pre-incubated for 20 mins at 37 degC by bernfeld method. In outline: as §3
Data set [4] addresses T1, Pancreatic alpha-amylase (Sus scrofa) (UniProt P00690).
T1 sequence (whole entry): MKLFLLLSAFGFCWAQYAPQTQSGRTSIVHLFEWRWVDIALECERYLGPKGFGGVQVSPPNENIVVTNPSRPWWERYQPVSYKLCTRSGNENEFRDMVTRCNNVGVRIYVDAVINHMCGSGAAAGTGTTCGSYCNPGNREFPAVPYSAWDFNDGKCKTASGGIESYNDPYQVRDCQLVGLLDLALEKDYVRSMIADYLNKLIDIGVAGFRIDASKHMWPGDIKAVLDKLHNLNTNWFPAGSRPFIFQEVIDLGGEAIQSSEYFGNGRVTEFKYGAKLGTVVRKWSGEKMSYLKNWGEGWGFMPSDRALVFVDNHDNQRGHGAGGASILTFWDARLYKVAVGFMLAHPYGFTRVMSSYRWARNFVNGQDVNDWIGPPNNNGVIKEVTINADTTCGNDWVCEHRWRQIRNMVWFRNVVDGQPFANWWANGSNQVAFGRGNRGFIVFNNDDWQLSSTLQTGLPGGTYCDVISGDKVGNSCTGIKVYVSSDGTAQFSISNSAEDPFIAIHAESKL
Put plainly: Inhibition of porcine pancreas alpha-amylase pre-incubated for 20 mins at 37 degC by bernfeld method. In outline:
as §3

In data set [5] the target is T2, Alpha-amylase 1A (Homo sapiens) (UniProt P0DUB6).
T2 sequence (whole entry): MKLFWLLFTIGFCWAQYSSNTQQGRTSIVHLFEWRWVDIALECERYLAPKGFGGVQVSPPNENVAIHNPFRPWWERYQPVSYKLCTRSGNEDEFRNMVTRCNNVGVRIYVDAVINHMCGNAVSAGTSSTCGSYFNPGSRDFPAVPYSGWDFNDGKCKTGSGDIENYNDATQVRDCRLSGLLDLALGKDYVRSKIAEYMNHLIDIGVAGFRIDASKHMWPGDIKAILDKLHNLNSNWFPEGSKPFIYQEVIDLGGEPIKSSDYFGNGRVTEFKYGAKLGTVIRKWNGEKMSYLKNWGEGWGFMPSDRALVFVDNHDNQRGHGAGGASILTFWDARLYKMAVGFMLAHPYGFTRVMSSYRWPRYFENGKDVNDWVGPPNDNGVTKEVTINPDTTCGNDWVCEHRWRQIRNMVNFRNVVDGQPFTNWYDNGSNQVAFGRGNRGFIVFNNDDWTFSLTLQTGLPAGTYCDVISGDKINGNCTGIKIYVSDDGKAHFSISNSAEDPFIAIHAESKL
As to the kind of experiment: Inhibition of alpha-amylase in human saliva pre-incubated for 20 mins at 37 degC by bernfeld method. In outline: as §3

The next data set has as its system Vero. Put plainly: Toxicity against African green monkey Vero cells assessed as effect on cell viability up to 100 uM by Presto blue reagent based assay. As to conditions: chlorocebus sabaeus.
A short description of data set [6]: Toxicity against human HuH7 cells assessed as effect on cell viability up to 100 uM by Presto blue reagent based assay. The note with it: huh-7.
Data set [7] in a line: Thermal stability assessed as compound hydrolysis using filly reduced form of compound in presence of chymotrypsin at 37 degC incubated for 4 hrs by UPLC and MS method. Format: ADME. The note with it: isolated protein. In outline:
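Incubated with chymotrypsin at 37 °C for 4 h, then analysed by UPLC and MS.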

The nature of data set [8]: Thermal stability assessed as compound remaining at 100 degC incubated for 1 hr by UPLC and MS method. Format: physicochemical. The note with it: read-out: Stability. In a few lines: as §2
Data set [9] is described as follows: Thermal stability assessed as compound remaining in presence of chymotrypsin at 37 degC incubated for 4 hrs by UPLC and MS method. Format: ADME. As to conditions: read-out: Stability. In a few lines:
as §1

The next data set concerns the target Alpha-amylase (Tenebrio molitor, UniProt P56634). Described as §4. In a few lines:
as §3

A further data set relates to Escherichia coli. As to the kind of experiment: Antibacterial activity against Escherichia coli up to 100 uM by radial diffusion assay. Format: functional, organism-based. In a few lines:
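Radial diffusion assay against E. coli, peptide tested up to 100 μM. Positive control: D4R, a broad-spectrum antimicrobial peptide dendrimer made in-house.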

Data set [10] can be described thus: Toxicity against BHK cells assessed as effect on cell viability up to 100 uM by Presto blue reagent based assay. As to conditions: hamster. Further details: species or system Mesocricetus auratus.
A short description of data set [11]: Toxicity against human O type erythrocytes cells assessed as induction of hemolysis up to 100 uM. As to conditions: erythrocyte. Format: cell-based. In outline: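 Hemolysis tested on human type O erythrocytes at up to 100 μM. Cliotide T4 used as the hemolytic positive control. Absorbance read on a microplate reader.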

Alpha-amylase (Tenebrio molitor), sequence (P56634 whole entry): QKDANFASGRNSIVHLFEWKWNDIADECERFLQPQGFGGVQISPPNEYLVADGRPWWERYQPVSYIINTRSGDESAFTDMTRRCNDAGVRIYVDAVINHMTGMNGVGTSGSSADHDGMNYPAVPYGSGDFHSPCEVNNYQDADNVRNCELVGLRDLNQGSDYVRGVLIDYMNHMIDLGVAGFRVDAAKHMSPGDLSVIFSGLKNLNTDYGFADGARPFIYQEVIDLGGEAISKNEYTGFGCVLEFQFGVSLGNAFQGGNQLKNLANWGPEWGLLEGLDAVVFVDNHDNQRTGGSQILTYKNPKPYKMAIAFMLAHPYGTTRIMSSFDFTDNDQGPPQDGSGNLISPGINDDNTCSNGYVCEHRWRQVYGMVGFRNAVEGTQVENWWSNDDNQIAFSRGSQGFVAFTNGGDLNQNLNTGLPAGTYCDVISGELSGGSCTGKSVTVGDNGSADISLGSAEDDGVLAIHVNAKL
Alpha-amylase, sequence (P56634 whole entry): as above

For the compound `CC[C@H](C)[C@@H]1NC(=O)CNC(=O)CNC(=O)[C@H]([C@@H](C)CC)NC(=O)[C@H](C(C)C)NC(=O)[C@@H]2CCCN2C(=O)[C@H](CCC(N)=O)NC(=O)[C@H]([C@@H](C)O)NC(=O)[C@@H]2CSSC[C@@H]3NC(=O)[C@H](Cc4ccc(O)cc4)NC(=O)[C@H](CCC(=O)O)NC(=O)CNC(=O)[C@H](CCCCN)NC(=O)[C@H](CCC(N)=O)NC(=O)[C@H](C)NC(=O)[C@@H](N)CSSC[C@H](NC(=O)[C@H](CSSC[C@@H](C(=O)N[C@@H](C)C(=O)O)NC1=O)NC(=O)[C@H](CCC(N)=O)NC(=O)[C@H](CC(C)C)NC(=O)[C@H](Cc1ccc(O)cc1)NC(=O)[C@H](C(C)C)NC(=O)[C@H](CO)NC3=O)C(=O)N[C@@H](CC(=O)O)C(=O)N1CCC[C@H]1C(=O)N[C@@H](Cc1ccc(O)cc1)C(=O)N[C@@H](Cc1cnc[nH]1)C(=O)N2`, the Stability entry in data set [1] and in [2] was “Stable” in each case.
For the compound `CC[C@H](C)[C@@H]1NC(=O)CNC(=O)CNC(=O)[C@H]([C@@H](C)CC)NC(=O)[C@H](C(C)C)NC(=O)[C@@H]2CCCN2C(=O)[C@H](CCC(N)=O)NC(=O)[C@H]([C@@H](C)O)NC(=O)[C@@H]2CSSC[C@@H]3NC(=O)[C@H](Cc4ccc(O)cc4)NC(=O)[C@H](CCC(=O)O)NC(=O)CNC(=O)[C@H](CCCCN)NC(=O)[C@H](CCC(N)=O)NC(=O)[C@H](C)NC(=O)[C@@H](N)CSSC[C@H](NC(=O)[C@H](CSSC[C@H](C(=O)N[C@@H](C)C(=O)O)NC1=O)NC(=O)[C@H](CCC(N)=O)NC(=O)[C@H](CC(C)C)NC(=O)[C@H](Cc1ccc(O)cc1)NC(=O)[C@H](C(C)C)NC(=O)[C@H](CO)NC3=O)C(=O)N[C@@H](CC(=O)O)C(=O)N1CCC[C@H]1C(=O)N[C@@H](Cc1ccc(O)cc1)C(=O)N[C@@H](Cc1cnc[nH]1)C(=O)N2`, the inhibition entry (in the data set on Aspergillus oryzae; in [3]; in data set [4]; in data set [5]) was “inactive” in each case.
Turning to `CC[C@H](C)[C@@H]1NC(=O)CNC(=O)[C@H](CC(=O)O)NC(=O)[C@@H]2CSSC[C@@H]3NC(=O)[C@H](CC(C)C)NC(=O)[C@H](Cc4c[nH]c5ccccc45)NC(=O)[C@@H]4CCCN4C(=O)[C@H](CC(=O)O)NC(=O)[C@H](CSSC[C@H](N)C(=O)N[C@@H]([C@@H](C)CC)C(=O)N[C@@H](C)C(=O)N[C@@H](Cc4cnc[nH]4)C(=O)N[C@@H](Cc4ccc(O)cc4)C(=O)NCC(=O)N[C@@H](CCCCN)C(=O)N2)NC(=O)[C@H](CSSC[C@@H](C(=O)N[C@@H](CC(C)C)C(=O)O)NC(=O)[C@H](Cc2ccccc2)NC(=O)CNC(=O)[C@H]([C@@H](C)CC)NC(=O)[C@H]([C@@H](C)CC)NC(=O)[C@@H]2CCCN2C(=O)[C@@H]2CCCN2C(=O)[C@H]([C@@H](C)O)NC3=O)NC(=O)[C@H](CCC(N)=O)NC(=O)[C@H](CC(N)=O)NC(=O)[C@H]([C@@H](C)CC)NC1=O` (H-CIAHYGKCDGIINQCCDPWLCTPPIIGFCL-OH; disulfide 1-16, 8-21, 15-29), the inhibition result (in the data set on Aspergillus oryzae; in data set [4]; in data set [5]) was “inactive” each time. Besides, the Activity entry (in the data set with Vero; in [6]; in data set [10]; in data set [11]) was “Non-toxic” throughout. Also, the Stability entry in data set [7] is recorded as “Unstable”; in data set [1], “Stable”; in data set [2] it was “Stable”. The remaining at 1 h in [8] is more than 90%. Further, in data set [9], the remaining at 4 h is more than 90%. Besides, in data set [3], the inhibition result was “Dose-dependent effect”. The compound further returned an IC50 against Alpha-amylase of 2600 nM. Further, in the data set on Escherichia coli, the result was inactive.

As usually defined, the IC50 is the concentration at which inhibition is half-maximal.
